In ChEMBL document CHEMBL2406929, “An optimized pyrimidinol multifunctional radical quencher” (ACS Med Chem Lett, 2013) one finds Activity, EC50 and inhibition data, which are given here for 10 compounds.

Active and inactive are the calls of the source. The calls are words filed in the database; no cut-off is given here.

The nature of assay [1]: Effect on total ATP level in CoQ10-deficient human GM17932 cells at 5 uM after 48 hrs by bioluminescence assay relative to control. It counts as functional. In outline:
(§1)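 Total cellular ATP measured in CoQ10-deficient and FRDA lymphocytes grown in glucose-free medium supplemented with galactose, so that cells rely on oxidative phosphorylation. Compounds tested at 5, 10 and 25 μM for 48 h, added from DMSO (final <0.5%). ATP expressed as % of untreated control.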

Assay [2] can be described thus: Effect on total ATP level in human Friedreich's ataxia lymphocytes at 5 uM after 48 hrs by bioluminescence assay relative to control. It counts as functional. Summed up:
as §1

Assay [3] in a line: Effect on total ATP level in CoQ10-deficient human GM17932 cells at 25 uM after 48 hrs by bioluminescence assay relative to control. It counts as functional. Summed up:
as §1

Assay [4] is described as follows: Effect on total ATP level in CoQ10-deficient human GM17932 cells at 10 uM after 48 hrs by bioluminescence assay relative to control. It counts as functional. In outline: as §1
The species named for assay [5] is Homo sapiens. Kind of assay: Cytoprotective activity against diethyl maleate-induced loss of mitochondrial membrane integrity in human Friedreich's ataxia lymphocytes at 100 nM incubated overnight prior to diethyl maleate-treatment measured after 140 mins by TMRM staining-based FACS flow cytometric analysis relative to control. It counts as functional. Summed up:
(§2)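 Δψm in FRDA lymphocytes after diethyl maleate treatment. Cells stained with 250 nM TMRM and analyzed by flow cytometry on the FL2-H channel, 10,000 events per sample. Result is the % of cells with intact Δψm (top-right quadrant). FCCP uncoupler used as positive control. Final DMSO <0.5%. Means ± SEM of three independent experiments run in duplicate.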
Background: A flow cytometer gives signals particle by particle.

The nature of assay [6]: Cytoprotective activity against BSO-induced cell death in human Friedreich's ataxia fibroblasts preincubated for 12 hrs prior to BSO-treatment measured after 48 hrs by luminescence assay.
For assay [7], the species on record is Homo sapiens. Kind of assay: Cytoprotective activity against diethyl maleate-induced loss of mitochondrial membrane integrity in human Friedreich's ataxia lymphocytes at 250 nM incubated overnight prior to diethyl maleate-treatment measured after 140 mins by TMRM staining-based FACS flow cytometric analysis relative to control. It counts as functional. In outline: as §2

Assay [8] can be described thus: Effect on total ATP level in human Friedreich's ataxia lymphocytes at 25 uM after 48 hrs by bioluminescence assay relative to control. It counts as functional. Summed up:
as §1

Assay [9] is filed under the species Homo sapiens. Kind of assay: Reversal of 4-nitrobenzoate-induced reduction in mitochondrial ATP level in CoQ10-deficient human Friedreich's ataxia lymphocytes at 10 uM after 6 days by bioluminescence assay. It counts as functional.
The species named for assay [10] is Homo sapiens. In words: Reversal of 4-nitrobenzoate-induced reduction in mitochondrial ATP level in CoQ10-deficient human Friedreich's ataxia lymphocytes at 5 uM after 6 days by bioluminescence assay. The assay is classed as functional.
For assay [11], the species on record is Homo sapiens. In words: Antioxidant activity in human Friedreich's ataxia lymphocytes assessed as inhibition of diethyl maleate-induced lipid peroxidation at 100 to 500 nM incubated overnight prior to diethyl maleate-treatment measured after 120 mins by C11-BODIPY581/591 staining-based FACS flow cytometric analysis. It counts as functional. Summed up: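 Glutathione depletion by diethyl maleate in FRDA lymphocytes. Cells stained with C11-BODIPY581/591; oxidized green fluorescence read by FACS on the FL1-H channel. Lipid peroxidation taken as the increase in geometric mean fluorescence intensity relative to the untreated control, expressed as % scavenging activity. Compounds added from DMSO (final DMSO <0.5%). Mean ± SEM, n = 3.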

The species entered for assay [12] is Homo sapiens. Kind of assay: Cytoprotective activity against diethyl maleate-induced loss of mitochondrial membrane integrity in human Friedreich's ataxia lymphocytes at 500 nM incubated overnight prior to diethyl maleate-treatment measured after 140 mins by TMRM staining-based FACS flow cytometric analysis relative to control. It counts as functional. In outline: as §2

The nature of assay [13]: Effect on total ATP level in human Friedreich's ataxia lymphocytes at 10 uM after 48 hrs by bioluminescence assay relative to control. The assay is classed as functional. Summed up:
as §1

The species named for assay [14] is Homo sapiens. In words: Decrease in total ATP level in human Friedreich's ataxia lymphocytes after 48 hrs by bioluminescence assay. The assay is classed as functional. Summed up:
as §1

For assay [15], the species on record is Homo sapiens. In words: Decrease in total ATP level in CoQ10-deficient human GM17932 cells after 48 hrs by bioluminescence assay. The assay is classed as functional. Summed up:
as §1

For assay [16], the species on record is Homo sapiens. In words: Decrease in mitochondrial ATP level in CoQ10-deficient human Friedreich's ataxia lymphocytes at 5 uM after 6 days by bioluminescence assay. The assay is classed as functional.
For assay [17], the species on record is Homo sapiens. Kind of assay: Decrease in mitochondrial ATP level in CoQ10-deficient human Friedreich's ataxia lymphocytes at 5 uM after 6 days by bioluminescence assay in presence of 4-nitrobenzoate. The assay is classed as functional.

As a reminder, the EC50 is the concentration that produces a half-maximal response. Low readings indicate a more potent agent, high ones a less potent agent.

For `COc1nc(N(C)C)nc(CCCCCCCCCCO)c1O`, the Activity in assay [1] was determined as 102%; in assay [2] it was 80%; in [3], 54%; in assay [4], 95%; in assay [5] it was 32%; in assay [7] it was 48%. Also, the Activity amounted to 46% in [8], 68% in assay [12] and 66% in [13]. This compound also came in with an EC50 in assay [6] of 345 nM. The result in assay [9] was inactive. For the same compound, the result in assay [10] was Active. For the same compound, the inhibition result in assay [11] is “Active”.

Take `COc1nc(N(C)C)nc(CCCCCCCCCCOCC23CC4CC(CC(C4)C2)C3)c1O`: the Activity came to 105% in [1]; 107% in assay [2]; 64% in assay [3]; 97% in assay [4]; 63% in assay [5]; 82% in [7]. The Activity turned out to be 72% in assay [8], 90% in assay [12] and 103% in assay [13]. In addition, a half-maximal response in assay [6] (EC50) required 32 nM. Besides, the inhibition entry in [11] is “Active”.

On to `CCCCCCCCCCC1=C(C)C(=O)C(OC)=C(OC)C1=O` [DECYLUBIQUINONE], for which the Activity in assay [1] is 100%; in [2], 93%; in assay [14], “Dose-dependent effect”; in assay [3] it was 63%; in assay [4], 99%; in assay [5], 60%. In addition, the Activity entry in assay [15] is “Dose-dependent effect”; in assay [7] it was 82%; in [8] it was 63%; in assay [12] it was 90%; in assay [13] it was 76%. In addition, the concentration for a half-maximal effect (EC50) in assay [6] came out at 56 nM.

As to `CCCCCCCCCCCCCCCCc1nc(N(C)C)nc(OC)c1OC(C)=O`, the Activity in assay [1] is 116%; in assay [2] it was 109%; in [3] it was 96%; in [4] it was 109%; in [8] it was 92%; in assay [13] it was 101%.

On to `CCCCCCCCCCc1nc(N(C)C)nc(OC)c1O`, for which the Activity in assay [1] stood at 96%; in assay [2] it was 94%; in assay [3], 58%; in assay [4], 83%; in [5], 68%; in [7], 80%. The Activity in [8] was found to be 58%; in assay [12] it was 88%; in [13], 87%. Further, in [6], the EC50 is 68 nM.

On to `CCCCCCCCCCCCCCCCc1nc(N(C)C)nc(OC)c1O`, for which the Activity in assay [1] worked out at 118%; in [2], 108%; in assay [3], 90%; in assay [4], 106%; in assay [5], 81%; in assay [7], 90%. The Activity came to 80% in assay [8], 92% in assay [12] and 96% in [13]. For the same compound, the EC50 in assay [6] was 25 nM. Further, in assay [10], the result was Active. In addition, the inhibition result in assay [11] is “Active”.

Take `COC1=C(OC)C(=O)C(CCCCCCCCCCO)=C(C)C1=O` [IDEBENONE]: the Activity in assay [1] is 80%; in assay [2], 73%; in assay [14], “Dose-dependent effect”; in [3], 2%; in assay [4] it was 46%; in [5] it was 18%. Also, the Activity entry is “Dose-dependent effect” in assay [15]; 26% in assay [7]; 3% in assay [8]; 45% in assay [12]; 46% in assay [13]. Further, the outcome in assay [16] and in assay [17] was Active. In assay [6], this compound gave an EC50 of 551 nM.

As to `Cc1nc(N(C)C)nc(CCCCCCCCCCO)c1O`, the Activity in assay [1] was found to be 99%; in assay [2], 77%; in assay [3] it was 46%; in [4] it was 86%; in assay [5] it was 25%; in [7], 37%. For the same compound, the Activity in assay [8] is 28%; in assay [12], 56%; in [13] it was 46%. Moreover, the midpoint of the response in assay [6], the EC50, lay at 456 nM.

In the case of `CCCCCCCCCCCCCCCCCCc1nc(N(C)C)nc(OC)c1O`, the Activity was found to be 98% in assay [1]; 101% in assay [2]; 96% in [3]; 98% in assay [4]; 39% in [5]; 55% in assay [7]. Moreover, the Activity came out at 102% in assay [8], 73% in [12] and 102% in [13]. In addition, in assay [6], the EC50 was determined as 266 nM. Also, the inhibition entry in [11] was “Active”.

Take `CCCCCCCCCCCCCCc1nc(N(C)C)nc(OC)c1O`: the Activity in [1] is 105%; in assay [2], 109%; in assay [3], 65%; in assay [4], 97%; in assay [5] it was 77%; in assay [7] it was 88%. For the same compound, the Activity in assay [8] was 55%; in assay [12], 92%; in assay [13], 97%. In assay [6], this compound showed an EC50 of 22 nM. The inhibition result in assay [11] was “Active”.
